Test results as given in ChEMBL document CHEMBL4130474, “Spirotriazoline oxindoles: A novel chemical scaffold with in vitro anticancer properties” (Eur J Med Chem, 2017).

Key:
HCT-116 [1] = assay: Antiproliferative activity in p53 (+/+) human HCT116 cells incubated for 72 hrs by MTS assay; type: functional, cell-based; settings: HCT-116, 72 h
Method in brief: (§1)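 HCT116 p53(+/+) or p53(−/−) seeded at 1 × 10⁵ cells/mL, adhered 24 h, then treated 72 h with compounds diluted from DMSO stocks. Viability by MTS (CellTiter96 AQueous) with absorbance at 490 nm. Duplicate wells, three independent experiments; IC50 by non-linear regression.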

[2] = […], ratio of IC50 for antiproliferative activity in HEK293T cells to IC50 for antiproliferative activity in human MDA-MB-231 cells; type: toxicity, cell-based; settings: HEK293T cells versus MDA-MB-231 cells, read-out: Ratio IC50
Method in brief: (§2)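 Ratio of HEK 293T IC50 to MDA-MB-231 IC50 from 72 h MTT assays.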

[3] = Selectivity index, ratio of IC50 for antiproliferative activity in HEK293T cells to IC50 for antiproliferative activity in human p53 (-/-) human HCT116 cells; type: toxicity, cell-based; settings: HEK293T cells versus p53 (-/-) HCT116 cells, read-out: Ratio IC50
HCT-116 [4] = assay: Antiproliferative activity in p53 (-/-) human HCT116 cells incubated for 72 hrs by MTS assay; type: functional, cell-based; settings: HCT-116, 72 h; method in brief: as §1
MDA-MB-231 = assay: Antiproliferative activity in human MDA-MB-231 cells incubated for 72 hrs by MTT assay; type: functional, cell-based; settings: MDA-MB-231, 72 h
Method in brief: (§3)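 Cells grown in RPMI 1640 with 10% FBS, penicillin/streptomycin; seeded at 2 × 10⁵ cells/mL, allowed to adhere 24 h, then exposed 72 h to compounds diluted in medium from DMSO stocks. MTT added after medium change, 3 h, formazan dissolved in DMSO, absorbance at 570 nm. Triplicate wells, at least 3 independent experiments; IC50 by non-linear regression.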

MCF7 = assay: Antiproliferative activity in human MCF7 cells incubated for 72 hrs by MTT assay; type: functional, cell-based; settings: MCF7, 72 h; method in brief: as §3
[5] = Selectivity index, ratio of IC50 for antiproliferative activity in HEK293T cells to IC50 for antiproliferative activity in human MCF7 cells; type: toxicity, cell-based; settings: HEK293T cells versus MCF7 cells, read-out: Ratio IC50
Method in brief: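 Ratio of HEK 293T IC50 to MCF-7 IC50 from 72 h MTT assays.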

HEK-293T = assay: Antiproliferative activity in human HEK293T cells incubated for 72 hrs by MTT assay; type: cell-based; method in brief: as §3
[6] = Selectivity index, ratio of IC50 for antiproliferative activity in HEK293T cells to IC50 for antiproliferative activity in human p53 (+/+) human HCT116 cells; type: toxicity, cell-based; settings: HEK293T cells versus p53 (+/+) HCT116 cells, read-out: Ratio IC50
[7] = Potency index, ratio of IC50 for antiproliferative activity in human MDA-MB-231 cells to IC50 for antiproliferative activity in human MCF7 cells; type: functional
Method in brief: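 Ratio of MDA-MB-231 IC50 to MCF-7 IC50 from 72 h MTT assays.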

[8] = Selectivity index, ratio of IC50 for antiproliferative activity in HEK293T cells to IC50 for antiproliferative activity in human MDA-MB-231 cells; type: toxicity, cell-based; settings: HEK293T cells versus MDA-MB-231 cells, read-out: Ratio IC50; method in brief: as §2
[9] = Potency index, ratio of IC50 for antiproliferative activity in human p53 (-/-) human HCT116 cells to IC50 for antiproliferative activity in human MDA-MB-231 cells; type: functional
[10] = Potency index, ratio of IC50 for antiproliferative activity in human p53 (+/+) human HCT116 cells to IC50 for antiproliferative activity in human MDA-MB-231 cells; type: functional
[11] = Potency index, ratio of IC50 for antiproliferative activity in human MCF7 cells to IC50 for antiproliferative activity in human MDA-MB-231 cells; type: functional

Row | Structure (SMILES) | IC50 (HCT-116 [1]) | selectivity ratio [2] | selectivity ratio [3] | IC50 (HCT-116 [4]) | IC50 (MDA-MB-231) | IC50 (MCF7) | selectivity ratio [5] | IC50 (HEK-293T) | selectivity ratio [6] | Ratio IC50 [7] | selectivity ratio [8] | Ratio IC50 [9] | Ratio IC50 [10] | Ratio IC50 [11]
1 | O=C1Nc2ccccc2C12N(c1ccccc1)N=C(c1ccccc1)N2c1ccc(Cl)cc1 (stereo not drawn) | 15 µM | ≥ 2.5 | 2.5 to 4.1 | 18.5 µM | 10.7 µM | 24.1 µM | 2.5 to 4.1 | > 100 µM | 2.5 to 4.1 | – | – | – | – | –
2 | COc1ccc(C2=NN(c3ccccc3)C3(C(=O)Nc4ccc(Br)cc43)N2c2cccc(Cl)c2)cc1 (stereo not drawn) | 22.2 µM | – | < 2 | 25.8 µM | 14.1 µM | 12.3 µM | < 2 | 25.9 µM | < 2 | – | – | – | – | –
3 | O=C1Nc2ccccc2[C@]12[C@@H](c1ccccc1)C(c1ccccc1)=NN2c1ccccc1 | – | – | – | – | – | > 100 µM | – | – | – | – | – | – | – | –
4 | O=C1Nc2c(Cl)cccc2C12N(c1ccccc1)N=C(c1ccccc1)N2c1ccccc1 (stereo not drawn) | 23.7 µM | ≥ 2.5 | 2.5 to 4.2 | 20.1 µM | 8.9 µM | 10.8 µM | 2.5 to 9.3 | > 100 µM | 2.5 to 4.2 | – | – | – | – | –
5 | O=C1Nc2ccc(Br)cc2[C@]12[C@@H](c1ccccc1)C(c1ccccc1)=NN2c1ccccc1 | – | – | – | – | > 100 µM | 7.3 µM | > 13.7 | > 100 µM | – | > 13.7 | – | – | – | –
6 | O=C1Nc2ccc(Cl)cc2[C@]12[C@@H](c1ccccc1)C(c1ccccc1)=NN2c1ccccc1 | – | – | – | – | – | 37.7 µM | – | – | – | – | – | – | – | –
7 | O=C1Nc2ccc(Br)cc2C12N(c1ccccc1)N=C(c1ccccc1)N2c1cccc(Cl)c1 (stereo not drawn) | 15.7 µM | – | < 2 | 17.8 µM | 3.5 µM | 21.4 µM | < 2 | 21.6 µM | < 2 | – | ≥ 2.4 | >=2.4 | >=2.4 | >=2.4
8 | O=C1Nc2ccccc2C12N(c1ccccc1)N=C(c1cccc(Cl)c1)N2c1ccc(Cl)cc1 (stereo not drawn) | 17.4 µM | – | < 2 | 16.1 µM | 11.6 µM | 13.1 µM | < 2 | 20.5 µM | < 2 | – | – | – | – | –
9 | O=C1Nc2ccc(Br)cc2C12N(c1ccccc1Cl)N=C(c1ccccc1)N2c1cccc(Cl)c1 (stereo not drawn) | 21.5 µM | – | < 2 | 31.6 µM | 11.7 µM | 10.2 µM | < 2 | 20.9 µM | < 2 | – | – | – | – | –
10 | O=C1Nc2ccccc2C12N(c1ccc(Cl)cc1)N=C(c1ccccc1)N2c1ccc(Cl)cc1 (stereo not drawn) | 18.5 µM | – | < 2 | 18.7 µM | 9 µM | 10.1 µM | < 2 | 15.8 µM | < 2 | – | – | – | – | –
11 | O=C1Nc2ccc(Br)cc2C12N(c1ccccc1)N=C(c1cccc(Cl)c1)N2c1cccc(Cl)c1 (stereo not drawn) | 12.6 µM | – | < 2 | 13 µM | 10.2 µM | 8 µM | < 2 | 12.5 µM | < 2 | – | – | – | – | –
12 | O=C1Nc2ccccc2C12N(c1ccccc1)N=C(c1ccc(Cl)cc1)N2c1ccc(Cl)cc1 (stereo not drawn) | 16.8 µM | – | < 2 | 18.5 µM | 8.2 µM | 10.9 µM | 2.1 | 22.7 µM | < 2 | – | – | – | – | –
13 | COc1ccc(C2=N[C@@H](c3ccc(Cl)cc3)[C@@H](c3ccc(Cl)cc3)N2C(=O)N2CCNC(=O)C2)c(OC(C)C)c1 [NUTLIN-3] | – | – | – | 47.8 µM | – | – | – | – | – | – | – | – | – | –
14 | O=C1Nc2ccc(Br)cc2C12N(c1cccc(Cl)c1)N=C(c1cccc(Cl)c1)N2c1cccc(Cl)c1 (stereo not drawn) | 10.2 µM | – | < 2 | 9 µM | 7 µM | 6.9 µM | < 2 | 9 µM | < 2 | – | – | – | – | –
15 | O=C1Nc2ccccc2C12N(c1ccccc1)N=C(c1ccccc1)N2c1cccc(Cl)c1 (stereo not drawn) | 19.9 µM | – | < 2 | 22.1 µM | 12.5 µM | 13.7 µM | < 2 | 25.7 µM | < 2 | – | – | – | – | –
16 | O=C1Nc2ccccc2C12N(c1cccc(Cl)c1)N=C(c1ccccc1)N2c1ccc(Cl)cc1 (stereo not drawn) | 19.8 µM | – | < 2 | 18.5 µM | 15.7 µM | 14.2 µM | < 2 | 15.4 µM | < 2 | – | – | – | – | –
17 | O=C1Nc2ccc(Br)cc2C12N(c1ccc(Cl)cc1)N=C(c1ccccc1)N2c1cccc(Cl)c1 (stereo not drawn) | 15 µM | – | < 2 | 17.2 µM | 15 µM | 11.4 µM | < 2 | 16.2 µM | < 2 | – | – | – | – | –
18 | O=C1Nc2ccc(Br)cc2C12N(c1cccc(Cl)c1)N=C(c1ccccc1)N2c1cccc(Cl)c1 (stereo not drawn) | 12 µM | – | < 2 | 13.1 µM | 10.7 µM | 9.8 µM | < 2 | 16.9 µM | < 2 | – | – | – | – | –
19 | O=C1Nc2ccccc2C12N(c1ccccc1Cl)N=C(c1ccccc1)N2c1ccc(Cl)cc1 (stereo not drawn) | – | – | – | – | 24.8 µM | 28.4 µM | – | – | – | – | – | – | – | –
20 | O=C1Nc2ccc(Br)cc2C12N(c1ccccc1)N=C(c1ccccc1)N2c1ccc(F)c(Cl)c1 (stereo not drawn) | 13.5 µM | – | < 2 | 15.9 µM | 4.6 µM | 11 µM | < 2 | 16.6 µM | < 2 | – | ≥ 2.4 | >=2.4 | >=2.4 | >=2.4
21 | O=C1Nc2ccccc2C12N(c1ccccc1)N=C(c1ccccc1)N2c1ccccc1 (stereo not drawn) | – | – | – | – | 23.4 µM | 36.2 µM | – | – | – | – | – | – | – | –
22 | O=C1Nc2ccccc2C12N(c1ccccc1Cl)N=C(c1cccc(Cl)c1)N2c1ccc(Cl)cc1 (stereo not drawn) | 25.3 µM | – | < 2 | 34.6 µM | 14.5 µM | 13.1 µM | 2.7 | 35 µM | < 2 | – | – | – | – | –
23 | O=C1Nc2ccc(Br)cc2C12N(c1ccccc1)N=C(c1ccccc1)N2c1ccc(Cl)cc1 (stereo not drawn) | 16.3 µM | – | < 2 | 18.2 µM | 5.2 µM | 16.8 µM | < 2 | 21.6 µM | < 2 | – | ≥ 2.4 | >=2.4 | >=2.4 | >=2.4
24 | O=C1Nc2ccc(Br)cc2C12N(c1ccccc1)N=C(c1ccc(Cl)cc1)N2c1cccc(Cl)c1 (stereo not drawn) | 10.8 µM | – | < 2 | 10.8 µM | 14.6 µM | 10.1 µM | < 2 | 20.3 µM | < 2 | – | – | – | – | –
25 | O=C1Nc2ccc(Cl)cc2C12N(c1ccccc1)N=C(c1ccccc1)N2c1ccccc1 (stereo not drawn) | 21.6 µM | – | < 2 | 22.1 µM | 11.7 µM | 19.1 µM | < 2 | 32.6 µM | < 2 | – | – | – | – | –
26 | O=C1Nc2c(Br)cccc2C12N(c1ccccc1)N=C(c1ccccc1)N2c1ccccc1 (stereo not drawn) | – | – | – | – | 23.7 µM | 21.8 µM | – | – | – | – | – | – | – | –
27 | O=C1Nc2c(Cl)cccc2[C@]12[C@@H](c1ccccc1)C(c1ccccc1)=NN2c1ccccc1 | – | – | – | – | 16.9 µM | 22.4 µM | > 4.5 | > 100 µM | – | – | – | – | – | –
28 | O=C1Nc2ccc(Br)cc2[C@]12[C@@H](c1cccc(Cl)c1)C(c1ccccc1)=NN2c1ccccc1 | – | – | – | – | 12.6 µM | 10 µM | – | – | – | – | – | – | – | –
29 | O=C1Nc2ccccc2C12N(c1ccccc1)N=C(c1ccccc1)N2c1ccc(F)c(Cl)c1 (stereo not drawn) | – | – | – | – | 32.3 µM | 19.5 µM | – | – | – | – | – | – | – | –
